Assay results published in ChEMBL document CHEMBL1149321, “Synthesis, radiosynthesis, and biological evaluation of carbon-11 and iodine-123 labeled 2beta-carbomethoxy-3beta-[4'-((Z)-2-haloethenyl)phenyl]tropanes: candidate radioligands for in vivo imaging of the serotonin transporter” (J Med Chem, 2004).
Where “and” joins values, the source holds several entries; their conditions need not be identical. Identical values can stand only once.

Legend:
[1] = target: Sodium-dependent serotonin transporter (Homo sapiens, UniProt P31645); experiment: biochemical; assay type: cell-based, kidney
Sodium-dependent serotonin transporter, sequence (P31645 whole entry): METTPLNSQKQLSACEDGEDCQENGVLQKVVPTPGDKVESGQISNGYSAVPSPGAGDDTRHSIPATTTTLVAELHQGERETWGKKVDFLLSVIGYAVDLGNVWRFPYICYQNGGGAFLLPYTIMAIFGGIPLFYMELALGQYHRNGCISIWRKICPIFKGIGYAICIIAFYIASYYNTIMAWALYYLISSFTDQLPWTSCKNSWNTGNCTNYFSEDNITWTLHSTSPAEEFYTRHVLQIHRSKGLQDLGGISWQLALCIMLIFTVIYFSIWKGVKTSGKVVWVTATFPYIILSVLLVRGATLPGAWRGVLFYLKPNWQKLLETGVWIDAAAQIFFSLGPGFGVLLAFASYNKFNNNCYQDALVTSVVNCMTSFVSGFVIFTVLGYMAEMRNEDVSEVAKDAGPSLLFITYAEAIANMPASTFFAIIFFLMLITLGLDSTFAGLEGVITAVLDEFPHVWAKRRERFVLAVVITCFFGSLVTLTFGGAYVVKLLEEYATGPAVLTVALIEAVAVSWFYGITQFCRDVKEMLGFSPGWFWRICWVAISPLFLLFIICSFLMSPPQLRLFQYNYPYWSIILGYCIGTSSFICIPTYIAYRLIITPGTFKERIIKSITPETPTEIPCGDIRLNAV

[2] = target: T1, Sodium-dependent noradrenaline transporter (Homo sapiens, UniProt P23975); experiment: In vitro binding affinity against human norepinephrine transporter in human embryonic kidney cell line by using [125I]-RTI-55 radioligand; assay type: cell-based
T1 sequence (P23975 whole entry): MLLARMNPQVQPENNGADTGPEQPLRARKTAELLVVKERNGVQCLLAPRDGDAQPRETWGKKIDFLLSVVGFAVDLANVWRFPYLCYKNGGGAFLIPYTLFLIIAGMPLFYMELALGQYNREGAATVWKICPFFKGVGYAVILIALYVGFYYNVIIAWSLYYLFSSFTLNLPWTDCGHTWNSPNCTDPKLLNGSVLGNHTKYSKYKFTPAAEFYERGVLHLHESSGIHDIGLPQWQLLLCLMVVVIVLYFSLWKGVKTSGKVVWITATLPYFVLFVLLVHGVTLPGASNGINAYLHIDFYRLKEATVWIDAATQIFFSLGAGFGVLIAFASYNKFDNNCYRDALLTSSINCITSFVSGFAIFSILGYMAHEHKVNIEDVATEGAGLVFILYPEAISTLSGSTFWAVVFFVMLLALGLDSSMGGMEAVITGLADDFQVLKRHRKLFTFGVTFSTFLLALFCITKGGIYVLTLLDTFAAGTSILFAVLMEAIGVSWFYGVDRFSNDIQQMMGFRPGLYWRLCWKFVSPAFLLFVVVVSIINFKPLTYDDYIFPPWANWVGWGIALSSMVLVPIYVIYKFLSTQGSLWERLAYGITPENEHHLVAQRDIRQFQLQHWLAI

[3] = target: T2, Sodium-dependent dopamine transporter (Homo sapiens, UniProt Q01959); experiment: In vitro binding affinity against human dopamine transporter in dog kidney cell line by using [125I]RTI-55 as radioligand; assay type: cell-based
T2 sequence (Q01959 whole entry): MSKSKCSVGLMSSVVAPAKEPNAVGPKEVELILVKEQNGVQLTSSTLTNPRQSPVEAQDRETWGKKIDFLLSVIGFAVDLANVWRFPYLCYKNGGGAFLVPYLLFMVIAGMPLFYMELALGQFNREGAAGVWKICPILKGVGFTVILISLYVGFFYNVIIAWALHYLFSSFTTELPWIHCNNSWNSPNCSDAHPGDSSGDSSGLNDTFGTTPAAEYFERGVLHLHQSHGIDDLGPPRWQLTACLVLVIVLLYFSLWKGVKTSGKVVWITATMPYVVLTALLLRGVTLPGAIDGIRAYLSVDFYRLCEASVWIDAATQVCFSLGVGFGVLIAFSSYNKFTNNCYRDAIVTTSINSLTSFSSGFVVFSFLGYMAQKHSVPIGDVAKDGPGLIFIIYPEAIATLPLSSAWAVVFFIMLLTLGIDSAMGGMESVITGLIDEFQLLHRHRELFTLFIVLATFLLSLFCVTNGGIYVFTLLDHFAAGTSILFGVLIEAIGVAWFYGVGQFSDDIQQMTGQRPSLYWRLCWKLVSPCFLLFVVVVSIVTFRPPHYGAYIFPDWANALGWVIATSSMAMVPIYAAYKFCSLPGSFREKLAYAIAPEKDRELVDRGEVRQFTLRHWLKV
Summary of the method: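 Membranes of MDCK cells stably expressing hDAT, grown in DMEM/10% FBS/geneticin. […] Competitor 12 concentrations 10⁻¹³–10⁻⁵ M in triplicate; GF/B filtration, gamma counting; Ki as geometric mean of ≥3 assays.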

[4] = target: T1, Sodium-dependent noradrenaline transporter; experiment: In vitro binding affinity against human norepinephrine transporter in human embryonic kidney cell line by using [3H]-[…] radioligand; assay type: cell-based
[5] = target: T2, Sodium-dependent dopamine transporter; experiment: In vitro binding affinity against human dopamine transporter in dog kidney cell line by using [3H]WIN-35428 as the radiotracer; assay type: cell-based
[6] = target: T1, Sodium-dependent noradrenaline transporter; experiment: In vitro binding affinity against human norepinephrine transporter in human embryonic kidney cell line using [125I]RTI-55 as radioligand; assay type: cell-based
[7] = target: T2, Sodium-dependent dopamine transporter; experiment: In vitro binding affinity against human dopamine transporter in dog kidney cell line using [125I]RTI-55 as radioligand; assay type: cell-based

COC(=O)C1C(c2ccc(/C=C\I)cc2)CC2CCC1N2C (centres undefined)
Ki [1]: 0.11 nM
Ki [2]: 450 nM
Ki [3]: 22 nM

COC(=O)C1C(c2ccc(C=C(Br)Br)cc2)CC2CCC1N2C (centres undefined)
Ki [1]: 1.35 nM
Ki [2]: 161 nM
Ki [3]: 6.73 nM

CN1C2CCC1C(C(=O)Oc1ccccc1)C(c1ccc(Cl)cc1)C2 (centres undefined)
Ki [4]: 242 nM
Ki [1]: 390 nM
Ki [5]: 5.25 nM

COC(=O)C1C2CCC(CC1c1ccc(/C=C\I)cc1)N2 (centres undefined)
Ki [1]: 0.05 nM and 0.04 nM (2×)
Ki [3]: 3.5 nM
Ki [6]: 24 nM
Ki [7]: 15 nM
Ki ([7]; kidney): 15 nM

COC(=O)[C@@H]1C2CC[C@H](C[C@@H]1c1ccc(I)cc1)N2C
Ki [4]: 36 nM
Ki [1]: 4.2 nM
Ki [3]: 1.3 nM

COC(=O)C1C(c2ccc(/C=C\Br)cc2)CC2CCC1N2C (centres undefined)
Ki [1]: 0.08 nM
Ki [2]: 111 nM
Ki [3]: 3.1 nM

COC(=O)C1C2CCC(CC1c1ccc(I)cc1)N2 (centres undefined)
Ki [4]: 7.5 nM
Ki [1]: 0.36 nM
Ki [3]: 0.69 nM

COC(=O)C1C2CCC(CC1c1ccc(C=C(Br)Br)cc1)N2 (centres undefined)
Ki [1]: 0.08 nM
Ki [2]: 5.6 nM
Ki [3]: 5.6 nM

COC(=O)C1C2CCC(CC1c1ccc(/C=C\Br)cc1)N2 (centres undefined)
Ki [1]: 0.04 nM
Ki [2]: 2.5 nM
Ki [3]: 3.9 nM
